The source made the active and inactive calls. No cut-off for these calls is given here.
Experiments:
[1] = Hepatic clearance in CD1 mouse liver microsomes at 1 uM preincubated for 5 mins followed by NADPH addition and measured after 45 mins by LC/MS/MS analysis; assay type: ADME, microsome
[2] = system: Mus musculus; assay: Toxicity in Swiss Webster mouse assessed as effect on liver weight at 200 mg/kg, po administered as single dose measured after 48 hrs; assay type: organism-based; settings: in vivo
Method in brief: (§1)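 Swiss Webster mice (21–23 g, n=3) get a single oral 200 mg/kg dose, given as in the PK study. They are inspected for toxic and sub-toxic signs per OECD guidelines (behaviour, motility, neurological state, skin, fur), and body weight is tracked 0–48 h. At 48 h, mice are euthanized and organ weights are normalized to body weight. Blood is taken for haematology and plasma biochemistry.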

[3] = Drug uptake in BALB/c mouse blood at 25 mg/kg, po via gavage measured after 4 hrs post dose by […]; assay type: ADME, organism-based; settings: read-out: Drug uptake
Method in brief: (§2)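 BALB/c mice get a single oral gavage dose of 25 mg/kg; tissues are collected 4 h post-dose. About 100 mg tissue is diluted 5-fold in PBS and homogenized. Homogenate is extracted as for plasma (ketoconazole internal standard, acetonitrile extraction) and quantified by HPLC-UV at 291 nm, 0.1 μM detection limit, n=2.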

[4] = Drug uptake in BALB/c mouse heart at 25 mg/kg, po via gavage measured after 4 hrs post dose by […]; assay type: ADME, organism-based; settings: read-out: Drug uptake; method in brief: as §2
[5] = Intrinsic clearance in CD1 mouse liver microsomes at 1 uM preincubated for 5 mins followed by NADPH addition and measured after 45 mins by LC/MS/MS analysis; assay type: ADME, microsome; settings: read-out: CLH
[6] = system: Mus musculus; assay: Toxicity in Swiss Webster mouse assessed as effect on motility at 200 mg/kg, po administered as single dose measured after 48 hrs; assay type: organism-based; settings: in vivo; method in brief: as §1
[7] = system: Trypanosoma cruzi; assay: Antiparasitic activity against GFP-expressing Trypanosoma cruzi Tulahuen amastigote formss infected in cardiomyocytes assessed as reduction in rate of parasite multiplication within infected cardiomyocytes measured at 72 hrs post infection by fluorescence microscopy; assay type: functional, organism-based
Method in brief: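 GFP-expressing trypomastigotes (Tulahuen or Y strain) infect cardiomyocyte monolayers at 10 parasites per cell, in DMEM + 10% FBS. Unbound parasites are washed off. At 24 h of infection, inhibitors at 0.5–25 nM in DMSO/DMEM are added and cultured 48 h. Read-out is at 72 h post-infection as GFP fluorescence (RFU) after PBS wash; microscopy uses paraformaldehyde fixation, DAPI and phalloidin stain. Triplicate.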

[8] = Half life in CD1 mouse liver microsomes at 1 uM preincubated for 5 mins followed by NADPH addition and measured by LC/MS/MS analysis; assay type: ADME, microsome; settings: mouse, microsomes, 1 µM
[9] = molecular target: Sterol 14-alpha demethylase (Trypanosoma cruzi (strain CL Brener)) (UniProt Q7Z1V1); assay: Inhibition of Trypanosoma cruzi Y CYP51 expressed in Escherichia coli using [3-3H]-eburicol as substrate after 60 mins by LC-MS analysis
Method in brief: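 Reconstituted reaction: 1 μM purified CYP51, 2 μM T. brucei NADPH-P450 reductase, 100 μM dilauroylphosphatidylcholine, isocitrate dehydrogenase/isocitrate regeneration, 50 mM K phosphate pH 7.2, 10% glycerol. [3-3H]sterol substrate at 50 μM final (eburicol for T. cruzi; obtusifoliol for T. brucei and L. infantum) with inhibitor at 1.1 μM final. Preincubate 60 s at 37 °C, start with 100 μM NADPH, run 60 min, EtOAc extraction. Gives % inhibition of 14α-demethylation, triplicate, mean ± SD.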

[10] = system: Mus musculus; assay: Toxicity in Swiss Webster mouse assessed as effect on biochemical plasma parameters at 200 mg/kg, po administered as single dose measured after 48 hrs; assay type: organism-based; settings: in vivo; method in brief: as §1
[11] = system: Mus musculus; assay: Toxicity in Swiss Webster mouse at 200 mg/kg, po administered as single dose measured after 48 hrs measured at 48 hrs post dose; assay type: organism-based; settings: in vivo; method in brief: as §1
[12] = Intrinsic clearance in Sprague-Dawley rat liver microsomes at 1 uM preincubated for 5 mins followed by NADPH addition and measured after 45 mins by LC/MS/MS analysis; assay type: ADME, microsome; settings: read-out: CLH
[13] = Drug uptake in BALB/c mouse brain at 25 mg/kg, po via gavage measured after 4 hrs post dose by […]; assay type: ADME, organism-based; settings: read-out: Drug uptake; method in brief: as §2
[14] = system: Mus musculus; assay: Toxicity in Swiss Webster mouse assessed as alteration in body to organ ratio at 200 mg/kg, po administered as single dose measured after 48 hrs; assay type: organism-based; settings: in vivo; method in brief: as §1
[15] = molecular target: Sterol 14-alpha demethylase (Trypanosoma cruzi (strain CL Brener), UniProt Q7Z1V1); assay: Binding affinity to Trypanosoma cruzi Y CYP51A expressed in Escherichia coli
Method in brief: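 Recombinant CYP51A from Y strain T. cruzi, expressed in E. coli and purified, titrated spectrally at 0.5 μM P450 in 5 cm path cuvettes with ligand over 0.1–1 μM. Type of absorbance change in difference spectra Δ(A430-A411) plotted against ligand concentration. Apparent Kd obtained by fitting to the Morrison quadratic tight-binding equation by nonlinear regression.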

[16] = molecular target: Putative lanosterol 14-alpha-demethylase (Leishmania infantum, UniProt A2TEF2); assay: Binding affinity to Leishmania infantum CYP51 expressed in Escherichia coli
Method in brief: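 Purified E. coli-expressed L. infantum CYP51 at 0.5 μM is titrated with ligand at 0.1–1 μM in 5 cm path cuvettes. Difference-spectrum absorbance change Δ(A430−A411) is plotted against ligand concentration. Apparent Kd comes from a Morrison (quadratic) tight-binding fit by nonlinear regression.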

[17] = Maximum plasma concentration in BALB/c mouse at 25 mg/kg, po via gavage by […]; assay type: ADME, organism-based; set-up: dose 25 mg/kg, route oral
Method in brief: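 Single oral gavage dose of 25 mg/kg in BALB/c mice; blood sampled at 1, 2, 4, 6, 10, 16, 24 h. Plasma is diluted in PBS with ketoconazole internal standard, extracted with 80% acetonitrile, dried and redissolved. Analysed by reversed-phase HPLC with UV at 291/250 nm, 0.1 μM detection limit. Lifetime is time until undetectable.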

[18] = system: Mus musculus; assay: Toxicity in Swiss Webster mouse assessed as effect on animal behavior at 200 mg/kg, po administered as single dose measured after 48 hrs; assay type: organism-based; settings: in vivo; method in brief: as §1
[19] = system: Mus musculus; assay: Toxicity in Swiss Webster mouse assessed as effect on fur profile at 200 mg/kg, po administered as single dose measured after 48 hrs; assay type: organism-based; settings: in vivo; method in brief: as §1
[20] = Drug uptake in BALB/c mouse spleen at 25 mg/kg, po via gavage measured after 4 hrs post dose by […]; assay type: ADME, organism-based; settings: read-out: Drug uptake; method in brief: as §2
[21] = system: Mus musculus; assay: Toxicity in Swiss Webster mouse assessed as effect on kidney weight at 200 mg/kg, po administered as single dose measured after 48 hrs; assay type: organism-based; settings: in vivo; method in brief: as §1
[22] = Drug uptake in BALB/c mouse liver at 25 mg/kg, po via gavage measured after 4 hrs post dose by […]; assay type: ADME, organism-based; settings: read-out: Drug uptake; method in brief: as §2
[23] = Intrinsic clearance in human liver microsomes at 1 uM preincubated for 5 mins followed by NADPH addition and measured after 45 mins by LC/MS/MS analysis; assay type: ADME, microsome; settings: read-out: CLH
[24] = system: Mus musculus; assay: Toxicity in Swiss Webster mouse assessed as effect on heart weight at 200 mg/kg, po administered as single dose measured after 48 hrs; assay type: organism-based; settings: in vivo; method in brief: as §1
[25] = Half life in human liver microsomes at 1 uM preincubated for 5 mins followed by NADPH addition and measured by LC/MS/MS analysis; assay type: ADME, microsome; settings: microsomes, 1 µM

Chain of Sterol 14-alpha demethylase (Trypanosoma cruzi (strain CL Brener)) (Q7Z1V1 whole entry, looked up): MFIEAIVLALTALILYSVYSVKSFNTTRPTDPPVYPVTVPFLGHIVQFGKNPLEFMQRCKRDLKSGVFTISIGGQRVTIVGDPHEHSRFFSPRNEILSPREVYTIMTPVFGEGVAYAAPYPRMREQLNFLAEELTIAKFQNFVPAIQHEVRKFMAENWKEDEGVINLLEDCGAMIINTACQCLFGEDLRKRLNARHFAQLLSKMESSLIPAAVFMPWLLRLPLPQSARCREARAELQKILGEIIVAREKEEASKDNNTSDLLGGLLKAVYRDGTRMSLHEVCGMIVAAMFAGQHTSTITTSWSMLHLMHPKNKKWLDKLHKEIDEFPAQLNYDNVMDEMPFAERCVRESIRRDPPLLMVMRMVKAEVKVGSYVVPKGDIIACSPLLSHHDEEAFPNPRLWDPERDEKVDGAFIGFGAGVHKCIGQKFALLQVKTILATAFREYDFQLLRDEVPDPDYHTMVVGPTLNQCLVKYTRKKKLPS
Chain of Sterol 14-alpha demethylase (Q7Z1V1 whole entry): as the sequence (Q7Z1V1 whole entry, looked up) above
Chain of Putative lanosterol 14-alpha-demethylase (A2TEF2 whole entry): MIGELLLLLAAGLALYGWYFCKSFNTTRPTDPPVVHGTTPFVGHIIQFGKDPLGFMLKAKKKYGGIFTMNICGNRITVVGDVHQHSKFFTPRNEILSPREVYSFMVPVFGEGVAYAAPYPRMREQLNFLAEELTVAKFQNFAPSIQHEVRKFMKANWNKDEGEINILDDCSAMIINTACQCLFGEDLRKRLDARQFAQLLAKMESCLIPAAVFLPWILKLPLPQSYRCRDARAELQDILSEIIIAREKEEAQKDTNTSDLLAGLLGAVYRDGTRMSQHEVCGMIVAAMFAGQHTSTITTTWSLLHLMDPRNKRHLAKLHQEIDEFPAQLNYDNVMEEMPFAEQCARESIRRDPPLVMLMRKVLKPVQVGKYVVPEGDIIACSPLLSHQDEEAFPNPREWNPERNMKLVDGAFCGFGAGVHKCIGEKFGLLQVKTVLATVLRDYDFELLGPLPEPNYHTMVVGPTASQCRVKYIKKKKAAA

Q: What does the source list for O=C(N[C@@H](Cn1ccnc1)c1c(F)cc(-c2ccc(F)cc2)cc1F)c1ccc(-c2nnc(-c3ccccc3)o2)cc1?
A: CLhep predicted at 1 µM [1]: 65.2 mL/min/kg; Activity [2]: Non-Toxic; concentration at 4 h [3]: 25 µM; concentration at 4 h [4]: 56 µM; CLint scaled at 1 µM [5]: 237 mL/min/kg; Activity [6]: Non-Toxic; EC50 [7]: 0.5 nM; t1/2 [8]: 23 min; inhibition [9]: Active; Activity [10]: Non-Toxic; NOAEL [11]: > 200 mg/kg; CLint scaled at 1 µM [12]: 55.8 mL/min/kg; concentration at 4 h [13]: 3 µM; Activity [14]: Non-Toxic; Kd [15]: 8.4 nM; Kd [16]: 24 nM; Cmax [17]: 25 µM; Activity [18]: Non-Toxic; Activity [19]: Non-Toxic; concentration at 4 h [20]: 63 µM; Activity [21]: Non-Toxic; concentration at 4 h [22]: 120 µM; CLint scaled at 1 µM [23]: 19.4 mL/min/kg; Activity [24]: Non-Toxic; t1/2 [25]: 64 min

— ChEMBL document CHEMBL4257584, “Sterol 14α-Demethylase Structure-Based Optimization of Drug Candidates for Human Infections with the Protozoan Trypanosomatidae” (J Med Chem, 2018)
